Laboratory results taken from ChEMBL document CHEMBL2202967, “Synthesis, characterization and biological evaluation of ureidofibrate-like derivatives endowed with peroxisome proliferator-activated receptor activity” (J Med Chem, 2012).
Calls of active or inactive are those of the source. The calls are words filed in the database; no cut-off is given here.

Legend:
[1] = target: T1, Peroxisome proliferator-activated receptor delta (Homo sapiens, UniProt Q03181); assay: Agonist activity at human GAL4-fused PPARdelta ligand binding domain expressed in COS-1 cells after 20 hrs by luciferase reporter gene transactivation assay; assay type: cell-based
T1 sequence (Q03181 whole entry): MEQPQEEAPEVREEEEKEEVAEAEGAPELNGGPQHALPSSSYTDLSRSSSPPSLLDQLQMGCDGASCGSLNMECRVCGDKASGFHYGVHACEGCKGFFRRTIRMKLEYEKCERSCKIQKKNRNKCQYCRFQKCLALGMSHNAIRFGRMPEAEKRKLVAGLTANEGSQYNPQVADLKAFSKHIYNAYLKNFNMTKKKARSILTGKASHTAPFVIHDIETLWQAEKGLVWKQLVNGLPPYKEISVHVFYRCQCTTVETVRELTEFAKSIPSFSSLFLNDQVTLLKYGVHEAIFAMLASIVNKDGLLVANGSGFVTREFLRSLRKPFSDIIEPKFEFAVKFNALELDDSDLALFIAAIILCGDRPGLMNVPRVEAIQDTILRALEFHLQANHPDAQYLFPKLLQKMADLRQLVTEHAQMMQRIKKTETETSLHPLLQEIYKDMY

[2] = target: T2, Peroxisome proliferator-activated receptor alpha (Homo sapiens, UniProt Q07869); assay: Agonist activity at human GAL4-fused PPARalpha ligand binding domain expressed in HepG2 cells after 20 hrs by luciferase reporter gene transactivation assay; assay type: cell-based
T2 sequence (Q07869 whole entry): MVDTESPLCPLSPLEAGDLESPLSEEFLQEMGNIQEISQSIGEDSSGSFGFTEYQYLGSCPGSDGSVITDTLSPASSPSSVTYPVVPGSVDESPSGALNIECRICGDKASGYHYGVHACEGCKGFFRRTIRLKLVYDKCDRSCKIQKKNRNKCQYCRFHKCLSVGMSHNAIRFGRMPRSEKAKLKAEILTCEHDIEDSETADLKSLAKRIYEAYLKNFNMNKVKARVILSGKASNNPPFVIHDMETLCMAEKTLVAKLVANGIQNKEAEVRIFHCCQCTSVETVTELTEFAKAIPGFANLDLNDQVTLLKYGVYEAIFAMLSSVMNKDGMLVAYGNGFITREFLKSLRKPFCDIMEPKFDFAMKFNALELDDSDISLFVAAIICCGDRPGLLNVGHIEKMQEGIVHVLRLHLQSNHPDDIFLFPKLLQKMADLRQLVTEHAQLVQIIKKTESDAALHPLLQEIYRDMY
Summary of the method: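 HepG2 cells in MEM with 10% heat-inactivated FBS, seeded at 10⁵ cells/well and transfected after 24 h by calcium phosphate. Plasmids: Gal4-PPARα LBD (30 ng), pGal5TKpGL3 luciferase reporter (100 ng) and pCMVβgal (250 ng). Ligands added 4 h post-transfection, for 20 h, in triplicate. Luciferase read in cell extracts, with β-galactosidase activity measured alongside; experiments repeated at least twice.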

[3] = Solubility of the compound in HEPES buffer; assay type: physicochemical
[4] = target: T3, Peroxisome proliferator-activated receptor gamma (Homo sapiens, UniProt P37231); assay: Agonist activity at human GAL4-fused PPARgamma ligand binding domain expressed in HepG2 cells after 20 hrs by luciferase reporter gene transactivation assay; assay type: cell-based
T3 sequence (P37231 whole entry): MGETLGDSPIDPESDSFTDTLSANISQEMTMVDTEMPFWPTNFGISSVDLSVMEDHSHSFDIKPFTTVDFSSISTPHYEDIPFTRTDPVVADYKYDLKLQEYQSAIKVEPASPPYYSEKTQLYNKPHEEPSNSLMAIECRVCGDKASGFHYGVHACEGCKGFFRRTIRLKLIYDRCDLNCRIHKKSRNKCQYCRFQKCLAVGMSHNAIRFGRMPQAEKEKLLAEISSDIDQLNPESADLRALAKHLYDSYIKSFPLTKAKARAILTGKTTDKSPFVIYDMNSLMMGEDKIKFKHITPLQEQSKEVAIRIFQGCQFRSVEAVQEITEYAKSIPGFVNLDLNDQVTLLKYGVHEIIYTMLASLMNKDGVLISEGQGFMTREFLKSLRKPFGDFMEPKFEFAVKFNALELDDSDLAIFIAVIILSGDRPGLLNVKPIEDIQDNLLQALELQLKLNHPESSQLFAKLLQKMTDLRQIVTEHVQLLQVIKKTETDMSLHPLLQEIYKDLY

[5] = system: Mus musculus; assay: Induction of PPARalpha-mediated upregulation of Acadl mRNA expression in liver of high fat diet fed-induced obesity and insulin resistance C57Bl/6J mouse model at 100 mg/kg/day, po administered once daily for 2 weeks by real time qPCR analysis; assay type: functional, organism-based
Summary of the method: (§1)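 Livers came from mice fed a high-fat diet for 16 weeks, then gavaged once daily for 2 weeks in 0.5% hypromellose, and were snap-frozen at sacrifice. Total RNA was extracted with Trizol and cleaned up on RNeasy columns. 1 μg RNA was used for mRNA quantitation.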

[6] = system: Mus musculus; assay: Induction of PPARalpha-mediated upregulation of Acadm mRNA expression in liver of high fat diet fed-induced obesity and insulin resistance C57Bl/6J mouse model at 100 mg/kg/day, po administered once daily for 2 weeks by real time qPCR analysis; assay type: functional, organism-based; summary of the method: as §1
[7] = system: Mus musculus; assay: Induction of PPARalpha-mediated upregulation of Acox1 mRNA expression in liver of high fat diet fed-induced obesity and insulin resistance C57Bl/6J mouse model at 100 mg/kg/day, po administered once daily for 2 weeks by real time qPCR analysis; assay type: functional, organism-based; summary of the method: as §1
[8] = system: Mus musculus; assay: Increase in liver weight in high fat diet fed-induced obesity and insulin resistance C57Bl/6J mouse model at 100 mg/kg/day, po administered once daily for 2 weeks; assay type: functional, organism-based
[9] = target: T3, Peroxisome proliferator-activated receptor gamma; assay: Binding affinity to PPARgamma ligand binding domain by isothermal titration calorimetry
[10] = target: T4, Peroxisome proliferator-activated receptor alpha (Homo sapiens) (UniProt Q07869); assay: Agonist activity at human GAL4-fused PPARalpha ligand binding domain expressed in HepG2 cells after 20 hrs by luciferase reporter gene transactivation assay relative to WY14643; assay type: cell-based
T4 sequence (whole entry): T2 sequence (Q07869 whole entry)
Summary of the method: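 GAL4-human PPARα LBD chimera (30 ng) with Gal5-TK luciferase reporter (100 ng) and pCMVβgal (250 ng), calcium-phosphate transfected into HepG2 (MEM, 10% FBS) seeded 10⁵ cells/well. Ligands added 4 h post-transfection for 20 h, in triplicate. Luciferase read in cell extracts, normalised to β-galactosidase activity. Experiments repeated at least twice.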

[11] = target: T5, Peroxisome proliferator-activated receptor gamma (Homo sapiens) (UniProt P37231); conditions: BL21-DE3
T5 sequence (whole entry): T3 sequence (P37231 whole entry)

[12] = system: HCT-15; assay: Antitumor activity against human HCT15 cells assessed as inhibition of cell proliferation after 1 day by MTT assay; assay type: functional, cell-based; conditions: HCT-15, 24 h
Summary of the method: (§2)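 MTT assay with 10,000 cells/well seeded on day 1. Ligands added on day 2 at 1, 5, 10, 50 and 100 μM, from 20 mM DMSO stocks, for 1 or 2 days. Six replicate wells per drug, untreated control column. IC50 is the concentration giving 0.5 fraction affected versus untreated controls, taken from dose–effect curves. Each experiment in triplicate.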

[13] = system: HT-29; assay: Antitumor activity against human HT-29 cells assessed as inhibition of cell proliferation after 1 day by MTT assay; assay type: functional, cell-based; conditions: HT-29, 24 h; summary of the method: as §2
[14] = system: HT-29; assay: Antitumor activity against human HT-29 cells assessed as inhibition of cell proliferation after 2 days by MTT assay; assay type: functional, cell-based; conditions: HT-29, 48 h; summary of the method: as §2
[15] = system: LoVo; assay: Antitumor activity against human LoVo cells assessed as inhibition of cell proliferation after 2 days by MTT assay; assay type: functional, cell-based; conditions: 48 h; summary of the method: as §2
[16] = system: HCT-15; assay: Antitumor activity against human HCT15 cells assessed as inhibition of cell proliferation after 2 days by MTT assay; assay type: functional, cell-based; conditions: HCT-15, 48 h; summary of the method: as §2
[17] = system: LoVo; assay: Antitumor activity against human LoVo cells assessed as inhibition of cell proliferation after 1 day by MTT assay; assay type: functional, cell-based; conditions: 24 h; summary of the method: as §2
[18] = system: HT-29; assay: Induction of apoptosis in human HT-29 cells at IC50 by Annexin V-FITC/propidium iodide staining based flow cytometry; assay type: functional, cell-based; conditions: TDE = time-dependent effect
[19] = system: Mus musculus; assay: Reduction of visceral fat weight in high fat diet fed-induced obesity and insulin resistance C57Bl/6J mouse model at 10 mg/kg/day, po administered once daily for 2 weeks measured on day 12 by in vivo magnetic resonance imaging analysis; assay type: functional, organism-based
Summary of the method: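 Mice fed a high-fat diet for 16 weeks were gavaged daily for 2 weeks in 0.5% hypromellose. Under 1% isoflurane they were scanned at 4.7 T with sixteen 1 mm axial T1-weighted slices from kidneys to bladder. Visceral fat was expressed as percentage of total image area, 3 mice per group.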

[20] = system: Mus musculus; assay: Reduction of body weight in high fat diet fed-induced obesity and insulin resistance C57Bl/6J mouse model at 10 mg/kg/day, po administered once daily for 2 weeks relative to control; assay type: functional
Summary of the method: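 Male C57Bl/6J mice, 6 weeks old, on high-fat diet for 16 weeks. Then dosed once daily for 2 weeks by oral gavage in 0.5% hypromellose; doses chosen in a preliminary dose-finding study. Body weight measured at end of treatment versus HFD controls, 6 mice per group.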

Row | SMILES | EC50 ([2]; hepg2) | EC50 ([4]; read-out: EC50) [nM] | EC50 ([2]; read-out: EC50) [nM] | Kd [9] [µM] | EC50 ([1]; read-out: EC50) [nM] | Emax [10] | other results
1 | CCCCCCCN(CCc1ccc(O[C@@H](Cc2ccccc2)C(=O)O)cc1)c1nc2ccccc2o1.NC1CCCCC1 | Not Active | 1700 | – | – | – | – | EC50 ([1]; cos-1): Not Active; solubility [3]: Insoluble
2 | Cc1cccc(Nc2cc(Cl)nc(SCC(=O)O)n2)c1C [PIRINIXIC ACID] | – | – | – | – | – | – | EC50 ([4]; hepg2): Not Active
3 | CC(C)OC(=O)C(C)(C)Oc1ccc(C(=O)c2ccc(Cl)cc2)cc1 | – | – | – | – | – | – | Activity [5]: Active; Activity [6]: Active; Activity [7]: Active; Activity [8]: Active
4 | CCCCCCCN(CCc1ccc(O[C@H](Cc2ccccc2)C(=O)O)cc1)c1nc2ccccc2o1.NC1CCCCC1 | – | 2700 | 1720 | – | – | – | EC50 ([1]; cos-1): Not Active; solubility [3]: Insoluble
5 | CCCCCCCN(CCc1ccc(OCC(=O)O)cc1)c1nc2ccccc2o1 | – | 800 | 122 | 7.7 | 570 | 87% | –
6 | CCCCCCCN(CCc1ccc(O[C@H](C)C(=O)O)cc1)c1nc2ccccc2o1 | – | 150 | 25 | 1.5 | 130 | 93% | deltaT [11]: 2 °C
7 | CCCCCCCN(CCc1ccc(O[C@@H](C)C(=O)O)cc1)c1nc2ccccc2o1 | – | 2300 | 620 | 3.3 | 850 | 78% | deltaT [11]: 2 °C
8 | CCCc1c(OCCCOc2ccc(OCC(=O)O)cc2)ccc(C(C)=O)c1O | Not Active | – | – | – | 21 | – | EC50 ([4]; hepg2): Not Active
9 | Cc1c(C)c2c(c(C)c1O)CCC(C)(COc1ccc(CC3SC(=O)NC3=O)cc1)O2 (centres undefined) [TROGLITAZONE] | – | – | – | – | – | – | IC50 [12]: > 100 µM; IC50 [13]: > 100 µM; IC50 [14]: 50 µM; IC50 [15]: 65 µM; IC50 [16]: 50.9 µM; IC50 [17]: > 100 µM; Activity [18]: tde
10 | CN(CCOc1ccc(CC2SC(=O)NC2=O)cc1)c1ccccn1 (centres undefined) [ROSIGLITAZONE] | Not Active | – | – | – | – | inactive | inhibition [19]: inactive; inhibition [20]: inactive
